ChEMBL document CHEMBL4673193, “Investigation of thiazolyl-benzothiophenamides as potential agents for African sleeping sickness” (RSC Med Chem, 2020)

What was measured:
HEK293 [1] = test: Cytotoxicity against human HEK293 cells assessed as reduction in cell viability at 83.3 uM incubated for 48 hrs by resazurin dye based assay relative to control; conditions: hek293, 48 h
[2] = test system: Trypanosoma brucei brucei; test: Antitrypanosomal activity against Trypanosoma brucei brucei 427 assessed as parasite growth inhibition at 83.3 uM incubated for 48 hrs by resazurin dye based assay relative to control; assay type: functional; design: scale not given: the % may be the effect or the level left
[3] = test system: Trypanosoma brucei brucei; test: Antitrypanosomal activity against Trypanosoma brucei brucei 427 assessed as parasite growth inhibition incubated for 48 hrs by resazurin dye based assay; assay type: functional, organism-based
Method in brief: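 Log-phase T. b. brucei 427 at 1200 parasites/mL in HMI-9 with 10% FCS, preincubated 24 h at 37 °C/5% CO₂. Serial dilutions made in DMEM, final 83.34 to 0.04 μM, 48 h exposure. 0.49 mM resazurin solution added, then 2 h at 37 °C plus 22 h at room temperature. Fluorescence read at ex 535/em 590 nm; IC50 from concentration curves.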

[4] = Selectivity index, ratio of IC50 for human HEK293 cells to IC50 for antitrypanosomal activity against Trypanosoma brucei brucei 427; assay type: toxicity; conditions: read-out: Ratio IC50
HEK293 [5] = test: Cytotoxicity against human HEK293 cells assessed as reduction in cell viability at 79.4 uM incubated for 48 hrs by resazurin dye based assay relative to control; conditions: hek293, 48 h
[6] = Selectivity index, ratio of IC50 for rat L6 cells to IC50 for antitrypanosomal activity against bloodstream form of Trypanosoma brucei rhodesiense STIB900; assay type: toxicity; conditions: read-out: Ratio IC50
L6 = test: Cytotoxicity against rat L6 cells assessed as reduction in cell viability after 70 hrs by Alamar blue dye-based fluorometric analysis; conditions: L6, 70 h
Method in brief: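 Rat skeletal myoblast L6 cells, 4000 per well in RPMI 1640 with L-glutamine and 10% FBS. Eleven 3-fold dilutions from 100 to 0.002 μg/mL, 70 h. Wells checked by microscope, then Alamar Blue added for 2 h. Fluorescence read at 536/588 nm; IC50 by linear and 4-parameter logistic regression of dose-inhibition curves.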

[7] = test system: Trypanosoma brucei rhodesiense; test: Antitrypanosomal activity against bloodstream form of Trypanosoma brucei rhodesiense STIB900 incubated for 70 hrs by Alamar blue dye-based fluorometric analysis; assay type: functional, organism-based; conditions: STIB900, 70 h
[8] = test system: Trypanosoma brucei brucei; test: Antitrypanosomal activity against Trypanosoma brucei brucei 427 assessed as parasite growth inhibition at 79.4 uM incubated for 48 hrs by resazurin dye based assay relative to control; assay type: functional; design: scale not given: the % may be the effect or the level left
HEK293 [9] = test: Cytotoxicity against human HEK293 cells assessed as reduction in cell viability incubated for 48 hrs by resazurin dye based assay
Method in brief: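 HEK293 cells at 7.27×10⁴ cells/mL in DMEM with 10% FCS, preincubated 24 h at 37 °C/5% CO₂. Compounds serially diluted in DMEM, final 83.34 to 0.04 μM, 48 h. 0.49 mM resazurin solution in medium added, then 2 h at 37 °C plus 22 h at room temperature. Fluorescence read at 535/590 nm; IC50 calculated.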

[10] = test system: Trypanosoma brucei brucei; test: Antitrypanosomal activity against Trypanosoma brucei brucei 427 assessed as parasite growth inhibition at 41.7 uM incubated for 48 hrs by resazurin dye based assay relative to control; assay type: functional; design: scale not given: the % may be the effect or the level left
[11] = Selectivity index, ratio of IC50 for antitrypanosomal activity against bloodstream form of Trypanosoma brucei rhodesiense STIB900 to IC50 for antitrypanosomal activity against Trypanosoma brucei brucei 427; assay type: functional
HEK293 [12] = test: Cytotoxicity against human HEK293 cells assessed as reduction in cell viability at 41.7 uM incubated for 48 hrs by resazurin dye based assay relative to control; conditions: hek293, 48 h
[13] = Trypanosoma brucei, 427, 48 h, read-out: IC50
[14] = Homo sapiens, HEK293, 48 h, read-out: IC50

Row | IC50 [3, 13] | SMILES | Activity (HEK293 [1]) | selectivity ratio [4] | also measured
1 | 9.39 µM | COc1cccc(-c2c(C(=O)Nc3nc4c(s3)C(=O)CCC4)sc3ccccc23)c1 | 88% | > 9 | –
2 | 6.53 µM | CC1(C)CC(=O)c2sc(NC(=O)c3sc4cc(Br)ccc4c3Cl)nc2C1 | – | > 12 | Activity (HEK293 [5]): < 50%
3 | 0.75 µM | CC1(C)CC(=O)c2sc(NC(=O)c3cc4ccccc4s3)nc2C1 | – | > 106 | selectivity ratio [6]: 13; IC50 (L6): 65.4 µM; IC50 [7]: 5.04 µM; Activity (HEK293 [5]): < 50%
4 | 6.38 µM | O=C1CCCc2nc(NC(=O)c3sc4ccccc4c3-c3cccc4ccccc34)sc21 | – | 1 | IC50 (HEK293 [9]; [14]): 4.63 µM
5 | 7.23 µM | COc1ccc(-c2c(C(=O)Nc3nc4c(s3)C(=O)CCC4)sc3ccccc23)cc1 | 88% | > 12 | –
6 | 2.27 µM | Cc1ccc2c(Cl)c(C(=O)Nc3nc4c(s3)C(=O)CC(C)(C)C4)sc2c1 | < 50% | > 37 | –
7 | 2.5 µM | O=C1CCCc2nc(NC(=O)c3sc4ccccc4c3Cl)sc21 | < 50% | > 48 | selectivity ratio [6]: 3; Ratio IC50 [11]: 4; IC50 (L6): 24.9 µM; IC50 [7]: 8.96 µM
8 | 7.77 µM | Cc1ccc2c(Cl)c(C(=O)Nc3nc4c(s3)C(=O)CCC4)sc2c1 | < 50% | > 11 | –
9 | 2.91 µM | COc1ccc(-c2c(C(=O)Nc3nc4c(s3)C(=O)CC(C)(C)C4)sc3ccccc23)cc1 | < 50% | > 29 | –
10 | 1.41 µM | CC1(C)CC(=O)c2sc(NC(=O)c3nc4ccccc4s3)nc2C1 | – | > 56 | selectivity ratio [6]: 3; IC50 (L6): 30.4 µM; IC50 [7]: 10.6 µM; Activity (HEK293 [5]): < 50%
11 | 0.73 µM | CC1(C)CC(=O)c2sc(NC(=O)c3sc4ccccc4c3Cl)nc2C1 | – | 14 | IC50 (HEK293 [9]; [14]): 10.4 µM
12 | 2.79 µM | CC1(C)CC(=O)c2sc(NC(=O)c3cc4cccc(-c5ccccc5)c4s3)nc2C1 | – | > 28 | Activity (HEK293 [5]): < 50%
13 | 2.21 µM | COc1cccc(-c2c(C(=O)Nc3nc4c(s3)C(=O)CC(C)(C)C4)sc3ccccc23)c1 | < 50% | > 38 | –
14 | 0.32 µM | CC1(C)CC(=O)c2sc(NC(=O)c3sc4c(Br)cccc4c3Cl)nc2C1 | – | > 130 | selectivity ratio [6]: 4; Activity (HEK293 [12]): < 50%; IC50 (L6): 25.2 µM; IC50 [7]: 7.13 µM
15 | 5.86 µM | COc1ccc2sc(C(=O)Nc3nc4c(s3)C(=O)CC(C)(C)C4)c(Cl)c2c1 | < 50% | > 14 | –

Continued, compound first:

Row | SMILES | IC50 [3, 13] | Activity (HEK293 [1]) | selectivity ratio [4] | also measured
16 | C=CCN(C(=O)c1sc2ccccc2c1Cl)c1nc2c(s1)C(=O)CCC2 | – | < 50% | – | Activity [2]: <50%
17 | O=C(Nc1nccs1)c1sc2ccccc2c1Cl | – | < 50% | – | Activity [2]: 96%
18 | CC1(C)CC(=O)c2sc(NC(=O)c3sc4ccccc4c3-c3cccc4ccccc34)nc2C1 | – | 52% | – | Activity [2]: 100%
19 | O=C(Nc1nc2c(s1)C(=O)CCC2)c1cc2ccccc2s1 | – | – | – | Activity [8]: 97%; Activity (HEK293 [5]): < 50%
20 | O=C1CCCc2nc(NC(=O)c3sc4cc(Br)ccc4c3Cl)sc21 | – | – | – | Activity [8]: 78%; Activity (HEK293 [5]): < 50%
21 | O=C(Nc1nc2ccccc2s1)c1sc2ccccc2c1Cl | – | < 50% | – | Activity [2]: <50%
22 | COc1cc([C@@H]2c3cc4c(cc3[C@H](O)[C@H]3COC(=O)[C@H]23)OCO4)cc(OC)c1OC [PODOFILOX] | – | – | – | IC50 (L6): 0.011 µM
23 | O=C(Nc1nc2c(s1)CCCC2)c1sc2ccccc2c1Cl | – | < 50% | – | Activity [2]: 89%
24 | O=C1CCCc2nc(NC(=O)c3sc4ccccc4c3-c3ccc(C(F)(F)F)cc3)sc21 | – | 59% | – | Activity [10]: 97%
25 | N=C(N)c1ccc(OCCCCCOc2ccc(C(=N)N)cc2)cc1 [PENTAMIDINE] | 0.00213 µM | – | 307 | –
26 | O=C1CCCc2nc(NC(=O)c3sc4ccccc4c3-c3ccccc3)sc21 | – | < 50% | – | Activity [2]: 77%
27 | CC1(C)CC(=O)c2sc(NC(=O)c3sc4ccccc4c3-c3ccccc3)nc2C1 | – | – | – | Activity (HEK293 [12]): < 50%; Activity [10]: 93%
28 | CC1(C)CC(=O)c2sc(NC(=O)c3cccs3)nc2C1 | – | – | – | Activity [8]: 90%; Activity (HEK293 [5]): < 50%
29 | CC1(C)CC(=O)c2sc(NC(=O)c3sc4ccccc4c3-c3ccc(C(F)(F)F)cc3)nc2C1 | – | < 50% | – | Activity [2]: <50%
30 | COc1cccc2cc(C(=O)Nc3nc4c(s3)C(=O)CC(C)(C)C4)sc12 | – | – | – | IC50 [3]: Nd(Insoluble); selectivity ratio [6]: 6; IC50 (HEK293 [9]; hek293): Nd(Insoluble); IC50 (L6): 54.5 µM; IC50 [7]: 8.68 µM
31 | Nc1nc(N)nc(Nc2ccc([As]3SCC(CO)S3)cc2)n1 (stereo unspecified) [MELARSOPROL] | – | – | – | IC50 [7]: 0.014 µM
